Assay outcomes: PubChem BioAssay, The Scripps Research Institute Molecular Screening Center
OX1R antag-1 – antagonists of human orexin 1 receptor; O43613; actives 0.43% (n = 330,000); inhibition, % at 5 µM; CHO/OX1R cells, Fluo-8 calcium fluorescence, orexin A;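 active = inhibition above its plate's threshold, mean inhibition of all tested compounds on the plate plus 3 SD, cut at about 37% in these data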
TAAR1 antagonist – human TAAR1 antagonism | Q96RJ0 | CHO RD-HGA16 TAAR1, Fluo-8 calcium fluorescence, antagonist | inhibition, % at 3 µM | actives 1.5% (n = 360,000) | AID 624466;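 active = inhibition above a per-plate cutoff, the mean inhibition of test compounds on that plate plus 3 SD, cut at about 49% in these data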
Target sequence (Q96RJ0 whole entry, looked up): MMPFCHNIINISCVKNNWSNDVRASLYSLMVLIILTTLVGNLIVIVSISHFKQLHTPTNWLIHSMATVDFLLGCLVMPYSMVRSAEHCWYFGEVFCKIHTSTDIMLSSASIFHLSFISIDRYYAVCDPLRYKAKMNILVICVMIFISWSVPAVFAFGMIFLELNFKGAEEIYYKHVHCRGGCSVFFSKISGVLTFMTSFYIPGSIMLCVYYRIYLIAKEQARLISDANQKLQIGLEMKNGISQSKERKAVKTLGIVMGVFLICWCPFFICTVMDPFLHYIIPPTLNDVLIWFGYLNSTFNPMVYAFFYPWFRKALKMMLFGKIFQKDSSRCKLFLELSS
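Test system – hTAAR1-expressing CHO RD-HGA16 cells, Gα16-coupled · Reagent – β-PEA at EC80 concentration, post-compound challenge · Compound dosing – 3 µM, single point · Timing – 140 s kinetic read after compound, 140 s after agonist · Detection – Fluo-8 intracellular calcium dye fluorescence, real-time kinetic reads · Control set – DMSO and EC80 PEA controls · Repeats – n of 1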
OX1R antag-2 – antagonists of human orexin 1 receptor (OX1R) | AID 485270 | inhibition, % at 6.6 µM | O43613 | OX1R-expressing cells, FRET antagonist read-out | actives 1.8% (n = 330,000); in the data active = inhibition mostly above about 38%, no sharp cut-off; inactive = mostly below about 40%
TAAR1 ag – agonists of human TAAR1; CHO RD-HGA16 TAAR1, Fluo-8 calcium fluorescence; vehicle wells 0%, saturating PEA agonist 100%; Q96RJ0; activation, % at 3 µM; actives 0.99% (n = 360,000);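 active = activation above the mean activation of all test compounds in the run plus 3 SD, cut at about 38% in these data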
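Assay system – CHO-derived RD-HGA16 cells with stable Gα16 and human TAAR1 · Compound dosing – one-point dosing at 3 µM (nominal) · Incubation – 17-24 h seeding, 75 min 37 °C dye, 30 min RT · Measured by – kinetic Fluo-8 calcium fluorescence · Control set – DMSO vehicle as 0%, PEA at EC100 as 100% · Repeats – single well for each compound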
CHO parental Ca – signal in parental CHO cells, OX1R antagonist counter-screen. parental CHO-K1, ATP-induced calcium, Fluo-8 fluorescence. inhibition, % at 5.6 µM. actives 0.63% (n = 330,000);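 active = inhibition above that plate's mean sample inhibition plus 3 SD, cut at about 26% in these data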
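Test system: untransfected parental CHO cell line; also added: ATP stimulus; dosing: 5.6 µM, single dose; signal: calcium-sensitive Fluo-8 fluorescence; measure: percent inhibition of ATP-evoked calcium rise, normalized to controls; benchmarks: low control ATP plus DMSO, high control DMSO only; replication: one well per compound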
nonsel antag count – nonselective antagonist in TAAR1 antagonist counter-screen | shares compounds with TAAR1 antagonist | counterscreen cell line, calcium fluorescence, antagonist mode | inhibition, % at 3 µM | actives 77% (n = 2,400); in the data active = inhibition above about 22%;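 also: CHO-Ga16 host cells stimulated with ATP at an EC80 level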
TAAR1 ant conf – human TAAR1 antagonism, confirmed; TAAR1-expressing cells, fluorescence antagonist read-out; inhibition, % at 3 µM; AID 651785; shares compounds with TAAR1 antagonist; actives 40% (n = 2,400); in the data active = inhibition above about 49%;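 also: CHO-Ga16 host cells challenged with agonist PEA near its EC80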
Ga16 ag counter – counter-screen for TAAR1 antagonists: nonselective Ga16 agonists; shares compounds with TAAR1 antagonist; Ga16-expressing cells, calcium fluorescence, agonist counterscreen; activation, % at 3 µM; actives 18% (n = 2,400); AID 651953; in the data active = activation above about 12%
TAAR1 ag count – TAAR1 agonism, antagonist counter-screen; AID 651955; actives 2% (n = 2,400); shares compounds with TAAR1 antagonist; activation, % at 3 µM; hTAAR1 cell line, fluorescence activation, agonist mode; in the data active = activation above about 37%;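 also: CHO cells stably expressing TAAR1 with calcium dye readout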
Hits are given with their value; - = inactive; . = not tested or not shown. Hits are enriched below; roughly 3.9% of the tested compounds scored in any of these assays.

SMILES	OX1R antag-1	TAAR1 antagonist	OX1R antag-2	TAAR1 ag	CHO parental Ca	nonsel antag count	TAAR1 ant conf	Ga16 ag counter	TAAR1 ag count
COc1cc(C(=O)N/N=C/c2ccc(OC(=O)c3ccccc3Cl)cc2)ccc1O	-	80.3	-	-	-	29.8	58.2	-	-
CCC(C)n1c(NC(=O)c2ccccc2)c(C#N)c2nc3ccccc3nc21 (stereo unspecified)	-	54.5	-	-	-	28.1	-	-	-
Cc1cccc(-c2cc(C(=O)Nc3ccncc3)c3ccccc3n2)c1	.	-	.	-	.	.	.	.	.
O=C(NCc1ccc(F)cc1F)[C@@H]1CCCN1C(=O)[C@@H]1CCCN1C(=O)c1ccc(Cl)cc1	.	-	.	-	.	.	.	.	.
COc1ccc(NC(=O)N(C)C[C@@H]2OCCCC[C@@H](C)Oc3ccc(NS(C)(=O)=O)cc3C(=O)N([C@H](C)CO)C[C@@H]2C)cc1	.	-	.	-	.	.	.	.	.
Cc1cc(C)nc(NC(=NCCc2c[nH]c3ccccc23)NC(=O)c2ccco2)n1	-	67.8	-	-	-	28.3	53.5	-	-
CCOC(=O)CCCSc1nnc(CCCCCN2C(=O)c3cccc4cccc(c34)C2=O)o1	-	58	-	-	-	37	-	-	-
CCN(CC)S(=O)(=O)c1ccc(NC(=O)c2cc(-c3cccs3)nc3ccccc23)cc1	-	59.9	-	-	-	28.8	-	-	-
O=C(CN1CCN(c2ccccn2)CC1)Nc1ccc([N+](=O)[O-])cc1C(=O)Nc1ccccc1F	-	57.1	-	-	-	-	-	16.2	-
O=S(=O)(c1ccc(NC(=S)NN=Cc2ccccc2O)cc1)N1CCCCC1	.	89.9	.	-	.	40.1	89.2	-	-
Cc1ccc(NC(=O)[C@@H]2O[C@H](CO)[C@H](O)[C@H](O)[C@H]2O)cc1C(F)(F)F	.	-	.	-	.	.	.	.	.
CCCCN1C(=O)c2ccc(C(=O)Nc3ccc(C)c(S(=O)(=O)N(C)C)c3)cc2C1=O	-	68.0	-	-	-	50.4	53.8	12.9	-
COc1cc(-c2cc(C(=O)OCC(=O)NC3CC3)c3ccccc3n2)cc(OC)c1OC	-	67.5	-	-	-	26.9	-	-	-
COc1ccc(-c2cc(C(=O)Nc3ccc(OC)c(OC)c3)[nH]n2)c(C)c1	.	-	.	-	.	.	.	.	.
Cc1nc(N2CCN(Cc3ccc4c(c3)OCO4)CC2)c2oc3ccccc3c2n1	.	72.1	.	-	.	-	-	-	-
COC(=O)C1=C(C)N(Cc2ccccc2C(F)(F)F)C(=NCc2ccc(OC)cc2)NC1c1ccccc1C(F)(F)F (stereo unspecified)	.	-	.	-	.	.	.	.	.
CCOc1ccc(C(=O)CCC(=O)N2CCN(S(=O)(=O)c3cccc(F)c3)CC2)cc1	-	70	-	-	-	-	-	-	-
CCOC(=O)c1cncc(C#CCO)c1	-	-	-	-	-	.	.	.	.
COC(=O)Cc1ccc(OC2(C)CCN(Cc3ccc(-c4ccccn4)cc3)C2)cc1 (stereo unspecified)	.	-	.	-	.	.	.	.	.
COc1ccccc1CN(C)C(=O)c1ccc(S(=O)(=O)Nc2c(C)n(C)n(-c3ccccc3)c2=O)cc1	-	50.1	-	-	-	-	-	-	-
Cc1[nH]c2ccccc2c1CC(=O)Nc1ccc(Nc2cccnc2)c(-c2ccc(C(C)(C)C)cc2)c1	.	-	.	-	.	.	.	.	.
CC1CCCC(C)N1C(=O)COC(=O)CCC(=O)c1ccc(F)cc1 (stereo unspecified)	-	-	-	-	-	.	.	.	.
Cc1nnc(NC(=O)c2cc3ccccc3o2)s1	-	-	-	-	-	.	.	.	.
Cc1nn(-c2ccccc2)c(C)c1NC(=O)COC(=O)c1ccc(Cl)c(N)c1	-	71.9	-	-	-	30.2	49.7	12.0	-
COC(=O)[C@]12CCCCC=C1N(Cc1ccc(Cl)cc1Cl)C(=O)[C@H](CC(=O)N1CCC(c3ccccc3)CC1)C2	.	-	.	-	.	.	.	.	.
